From ChEMBL document CHEMBL1938250, “The discovery of non-benzimidazole and brain-penetrant prolylcarboxypeptidase inhibitors” (Bioorg Med Chem Lett, 2012)
Values belong to the compound of their own block, whether it stands above or below them. The source made the active and inactive calls. No cut-off for these calls is given here.

How the values were obtained:
[1] = target: T1, Lysosomal Pro-X carboxypeptidase (Mus musculus, UniProt Q7TMR0); test: Inhibition of PrCP-mediated conversion of Ang3 to Ang(2-7) in mouse plasma
T1 sequence (Q7TMR0 whole entry): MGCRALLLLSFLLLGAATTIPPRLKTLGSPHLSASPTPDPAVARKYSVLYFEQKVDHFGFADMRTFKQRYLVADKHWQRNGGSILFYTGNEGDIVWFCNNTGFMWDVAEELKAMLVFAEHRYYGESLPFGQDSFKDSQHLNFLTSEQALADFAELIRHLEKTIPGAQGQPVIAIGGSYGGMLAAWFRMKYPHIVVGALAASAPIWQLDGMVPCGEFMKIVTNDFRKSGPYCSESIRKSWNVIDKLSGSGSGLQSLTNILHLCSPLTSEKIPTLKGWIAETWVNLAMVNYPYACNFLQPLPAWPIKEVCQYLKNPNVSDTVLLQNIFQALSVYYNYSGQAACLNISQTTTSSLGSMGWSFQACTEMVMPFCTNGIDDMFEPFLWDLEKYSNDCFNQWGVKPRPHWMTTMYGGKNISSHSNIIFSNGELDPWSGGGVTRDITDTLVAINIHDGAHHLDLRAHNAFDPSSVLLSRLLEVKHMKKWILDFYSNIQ
How it was run: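 Whole mouse plasma was pretreated with protease inhibitors to block non-PrCP conversion of angiotensin III. Inhibitor was then added, and the rate of conversion of AngIII to Ang(2–7) was compared with a vehicle-treated control.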

[2] = target: T1, Lysosomal Pro-X carboxypeptidase; test: Inhibition of recombinant mouse PrCP using Mca-Ala-Pro-Lys(Dnp)-OH as substrate measured for 30 mins by continuous fluorometric assay
[3] = Ratio of drug level in brain to plasma in wild type MDR1A expressing CF1 mouse at 30 mg/kg, po after 2 hrs; format: ADME, organism-based; parameters: dose 30 mg/kg, route oral; conditions: read-out: BPR
How it was run: (§1)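 CF1 MDR1A wild-type and MDR1A(-/-) mice (n = 4 each) received a single 30 mg/kg oral dose. Plasma and brain concentrations (nM) were measured at 2 and 6 h post-dose. The brain/plasma ratio was derived for each time point.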

[4] = Drug uptake in wild type MDR1A expressing CF1 mouse plasma at 30 mg/kg, po after 6 hrs; format: ADME, organism-based; parameters: dose 30 mg/kg, route oral; how it was run: as §1
[5] = Ratio of drug level in brain to plasma in MDR1A knock-out CF1 mouse at 30 mg/kg, po after 2 hrs; format: ADME, organism-based; parameters: dose 30 mg/kg, route oral; conditions: read-out: BPR; how it was run: as §1
[6] = Drug uptake in wild type MDR1A expressing CF1 mouse brain at 30 mg/kg, po after 6 hrs; format: ADME, organism-based; parameters: dose 30 mg/kg, route oral; conditions: read-out: Drug uptake; how it was run: as §1
[7] = Drug uptake in MDR1A knock-out CF1 mouse plasma at 30 mg/kg, po after 6 hrs; format: ADME, organism-based; parameters: dose 30 mg/kg, route oral; how it was run: as §1
[8] = Drug uptake in MDR1A knock-out CF1 mouse plasma at 30 mg/kg, po after 2 hrs; format: ADME, organism-based; parameters: dose 30 mg/kg, route oral; how it was run: as §1
[9] = Drug uptake in wild type MDR1A expressing CF1 mouse brain at 30 mg/kg, po after 2 hrs; format: ADME, organism-based; parameters: dose 30 mg/kg, route oral; conditions: read-out: Drug uptake; how it was run: as §1
[10] = Ratio of drug level in brain to plasma in MDR1A knock-out CF1 mouse at 30 mg/kg, po after 6 hrs; format: ADME, organism-based; parameters: dose 30 mg/kg, route oral; conditions: read-out: BPR; how it was run: as §1
[11] = Drug uptake in MDR1A knock-out CF1 mouse brain at 30 mg/kg, po after 6 hrs; format: ADME, organism-based; parameters: dose 30 mg/kg, route oral; conditions: read-out: Drug uptake; how it was run: as §1
[12] = Ratio of drug level in brain to plasma in wild type MDR1A expressing CF1 mouse at 30 mg/kg, po after 6 hrs; format: ADME, organism-based; parameters: dose 30 mg/kg, route oral; conditions: read-out: BPR; how it was run: as §1
[13] = Drug uptake in MDR1A knock-out CF1 mouse brain at 30 mg/kg, po after 2 hrs; format: ADME, organism-based; parameters: dose 30 mg/kg, route oral; conditions: read-out: Drug uptake; how it was run: as §1
[14] = Drug uptake in wild type MDR1A expressing CF1 mouse plasma at 30 mg/kg, po after 2 hrs; format: ADME, organism-based; parameters: dose 30 mg/kg, route oral; how it was run: as §1
[15] = Half life in mouse at 1 mg/kg, iv and 2 mg/kg, po by LC-MS/MS analysis; format: ADME, organism-based; conditions: in vivo
How it was run: (§2)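 Mice received 1 mg/kg IV (n = 2) or 2 mg/kg PO (n = 3). The formulation was 1 mg/mL in ethanol–PEG–water (20:40:40). Blood was deproteinized with acetonitrile and drug levels were measured by LC/MS/MS. Outputs were clearance, Vd, half-life, %F and dose-normalized oral AUC.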

[16] = Clearance in mouse at 1 mg/kg, iv and 2 mg/kg, po by LC-MS/MS analysis; format: ADME, organism-based; conditions: in vivo; how it was run: as §2
[17] = Volume of distribution in mouse at 1 mg/kg, iv and 2 mg/kg, po by LC-MS/MS analysis; format: ADME, organism-based; conditions: in vivo
How it was run: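 Mouse PK with the compound formulated at 1 mg/mL in ethanol–PEG–water (20:40:40). Given IV at 1 mg/kg (n = 2) and PO at 2 mg/kg (n = 3). Blood concentrations were measured by LC/MS/MS after protein precipitation with acetonitrile. Volume of distribution is reported in L/kg.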

Mus musculus [18] = test: Normalized AUC in mouse at 2 mg/kg, po by LC-MS/MS analysis; format: ADME, organism-based; parameters: dose 2 mg/kg, route oral; conditions: in vivo; how it was run: as §2
[19] = Oral bioavailability in mouse at 2 mg/kg by LC-MS/MS analysis; format: ADME, organism-based; conditions: in vivo; how it was run: as §2
Mus musculus [20] = test: Induction of weight loss in wild type PrCP expressing mouse at 10 mg/kg, sc administered for 7 days; format: functional, organism-based; parameters: dose 10 mg/kg
How it was run: (§3)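 Wild-type and PrCP knockout mice (n = 8 per group) received continuous subcutaneous infusion by pump for 7 days at 10 or 30 mg/kg. The vehicle was DMSO–1,2-propanediol (1:1 v/v). Body weight and food intake were recorded daily and compared with a vehicle group. Injection-site adverse events were noted, and terminal plasma drug concentration was measured.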

Mus musculus [21] = test: Inhibition of wild type PrCP in mouse plasma at 30 mg/kg, sc administered for 7 days by fluorescence analysis; format: functional; conditions: 168 h, route subcutaneous
Mus musculus [22] = test: Induction of weight loss in wild type PrCP expressing mouse at 30 mg/kg, sc administered for 7 days; format: functional, organism-based; parameters: dose 30 mg/kg; how it was run: as §3
Mus musculus [23] = test: Terminal plasma PrCP inhibition in eDIO mouse model at 10 mg/kg, sc administered for 7 days; format: functional; conditions: 168 h, route subcutaneous
Mus musculus [24] = test: Inhibition of wild type PrCP in mouse plasma at 10 mg/kg, sc administered for 7 days by fluorescence analysis; format: functional; conditions: 168 h, route subcutaneous
Mus musculus [25] = species: Mus musculus; conditions: 10 mg/kg
Mus musculus [26] = test: Induction of weight loss in PrCP knock-out mouse at 30 mg/kg, sc administered for 7 days; format: functional, organism-based; parameters: dose 30 mg/kg; how it was run: as §3
Mus musculus [27] = test: Induction of weight loss in PrCP knock-out mouse at 10 mg/kg, sc administered for 7 days; format: functional, organism-based; parameters: dose 10 mg/kg; how it was run: as §3

IC50 [1]: 348 nM
Compound: C[C@H](NC(=O)CCN1CCC(c2nc(-c3ccccn3)no2)CC1)c1ccc(F)cc1

IC50 [2]: 17 nM
IC50 [1]: 17 nM
Compound: O=C(CCN1CCC(c2ccccc2)CC1)NC(c1ccc(Cl)cc1)C(F)F (centres undefined)

Kp at 2 h [3]: 0.01
concentration at 6 h [4]: 91 nM
Kp at 2 h [5]: 0.9
concentration at 6 h [6]: 3 nM
concentration at 6 h [7]: 51 nM
concentration at 2 h [8]: 186 nM
concentration at 2 h [9]: 4 nM
Kp at 6 h [10]: 3.6
IC50 [1]: 26 nM
concentration at 6 h [11]: 185 nM
Kp at 6 h [12]: 0.04
concentration at 2 h [13]: 166 nM
concentration at 2 h [14]: 306 nM
Compound: C[C@@H](c1ccc(-c2ccccc2)cc1)[C@H](NC(=O)C(C)(C)N)C(=O)N1CCC[C@H]1c1nc2cc(Cl)c(Cl)cc2[nH]1

IC50 [2]: 6.6 nM
IC50 [1]: 458 nM
Compound: C[C@@H](c1ccc(-c2ccccc2)cc1)[C@H](NC(=O)C(C)(C)N)C(=O)NC(c1ccc(Cl)cc1)C(F)F (mixture of isomers)

IC50 [2]: 11 nM
IC50 [1]: 570 nM
Compound: C[C@H](NC(=O)[C@@H](N)[C@@H](C)c1ccc(-c2ccccc2)cc1)c1ccc(Cl)cc1

half-life [15]: 0.7 h
clearance [16]: 105 mL/min/kg
IC50 [2]: 10 nM
IC50 [1]: 305 nM
Vd [17]: 5.6 L/kg
AUC/dose (Mus musculus [18]): < 0.01 µM·kg·h/mg
bioavailability [19]: 1.3%
Compound: O=C(CCN1CCC(c2nc(-c3ccccn3)no2)CC1)NC(c1ccc(Cl)cc1)c1ccc(Cl)cc1

half-life [15]: 2.3 h
clearance [16]: 185 mL/min/kg
IC50 [2]: 54 nM
IC50 [1]: 240 nM
Vd [17]: 27 L/kg
AUC/dose (Mus musculus [18]): < 0.01 µM·kg·h/mg
bioavailability [19]: < 1%
Compound: C[C@H](NC(=O)CCN1CCC(c2ccccc2)CC1)c1ccc(Cl)cc1

half-life [15]: 4.4 h
clearance [16]: 78 mL/min/kg
Vd [17]: 24 L/kg
AUC/dose (Mus musculus [18]): 0.19 µM·kg·h/mg
bioavailability [19]: 40%
Compound: C[C@@H](c1ccc(-c2ccccc2)cc1)[C@H](NC(=O)C(C)(C)N)C(=O)NC(c1ccc(Cl)cc1)C(F)(F)F (mixture of isomers)

IC50 [1]: 15 nM
Compound: O=C(CCN1CCC(c2nc(-c3ccccn3)no2)CC1)NC(c1ccncc1)c1ccc(F)cc1 (racemic)

IC50 [2]: 1.4 nM
IC50 [1]: 108 nM
Compound: C[C@@H](c1ccc(-c2ccccc2)cc1)[C@H](N)C(=O)NC(c1ccncc1)c1ccc(Cl)cc1 (mixture of isomers)

IC50 [2]: 2.3 nM
IC50 [1]: 198 nM
Compound: C[C@H](NC(=O)[C@@H](NC(=O)C(C)(C)N)[C@@H](C)c1ccc(-c2ccccc2)cc1)c1ccc(Cl)cc1

half-life [15]: 3.6 h
clearance [16]: 85 mL/min/kg
IC50 [2]: 0.4 nM
IC50 [1]: 6 nM
Vd [17]: 21 L/kg
Compound: C[C@@H](c1ccc(-c2ccccc2)cc1)[C@H](NC(=O)C(C)(C)N)C(=O)NC(c1ccncc1)c1ccc(Cl)cc1 (mixture of isomers)

IC50 [2]: 5.7 nM
Compound: CC(NC(=O)CCN1CCC(c2ccccc2)CC1)c1ccccc1-c1ccccc1 (centres undefined)

IC50 [2]: 4 nM
Compound: O=C(CCN1CCC(c2nc(-c3ccccn3)no2)CC1)N1CCC[C@H]1c1nc2cc(Cl)c(Cl)cc2[nH]1

IC50 [2]: 14 nM
Compound: O=C(CCN1CCC(c2ccccc2)CC1)NC(c1ccc(Cl)cc1)C(F)(F)F (centres undefined)

IC50 [2]: 25 nM
Compound: Cn1cc(C(NC(=O)CCN2CCC(c3ccccc3)CC2)c2ccc(Cl)cc2)cn1 (racemic)

IC50 [2]: 5.2 nM
IC50 [1]: 12.6 nM
Compound: CC(C)[C@H](NC(=O)CCN1CCC(c2ccccc2)CC1)c1ccc(Cl)cc1
Activity (Mus musculus [20]): inactive
inhibition in vivo at 30 mg/kg (Mus musculus [21]): 85%
Activity (Mus musculus [22]): Active
inhibition in vivo at 10 mg/kg (Mus musculus [23]): 65%
inhibition in vivo at 10 mg/kg (Mus musculus [24]): 87%
inhibition (Mus musculus [25]): inactive
Activity (Mus musculus [26]): Active
Activity (Mus musculus [27]): inactive

IC50 [2]: 4 nM
IC50 [1]: 58 nM
Compound: O=C(CCN1CCC(c2ccccc2)CC1)NC(c1ccc(Cl)cc1)c1ccc(Cl)cc1

IC50 [1]: 156 nM
Compound: O=C(CCN1CCC(c2nc(-c3ccccn3)no2)CC1)NC(c1ccc(Cl)cc1)C(F)F (racemic)

IC50 [2]: 2.1 nM
Compound: O=C(CCN1CCC(c2ccccc2)CC1)NC(c1ccncc1)c1ccc(Cl)cc1 (racemic)

IC50 [2]: 20 nM
Compound: C[C@H](NC(=O)CCN1CCC(c2ccccc2)CC1)c1ccc(Br)cc1

IC50 [1]: > 10000 nM
Compound: O=C(CCN1CCC(c2ccccc2)CC1)N1CCC[C@H]1c1nc2cc(Cl)c(Cl)cc2[nH]1
